Assay results from ChEMBL document CHEMBL3046830, “Isolation and identification of secondary metabolites of Clitocybe nuda responsible for inhibition of zoospore germination of Phytophthora capsici” (2012).
Activity calls are given as the source filed them. The rule behind the calls is not given here.

Legend:
Type in all cases: functional
[1] = system: Phytophthora capsici; experiment: Antimicrobial activity against Phytophthora capsici PCM81 assessed as inhibition of zoospore germination at 500 mg/L at 24 degC for 8 hr; conditions: for inhibition at 500 µg/mL: PCM81, 8 h
How it was run: (§1)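 P. capsici PCM81 sporangia grown 5 days on 10% V8 agar at 24 °C under a 12 h light–dark cycle. Zoospores released in sterile water for 1 day at 24 °C, then chilled at 4 °C for 1 h. The suspension is mixed 1:1 with the sample in a cavity slide and kept moist; a distilled-water mix is the control. Germination is scored after 8 h at 24 °C, counting 100 spores × 4 replicates, with the experiment run twice and analysed by Duncan's test.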

[2] = system: Phytophthora capsici; experiment: Antimicrobial activity against Phytophthora capsici PCM81 assessed as zoospore germination at 100 ppm at 24 degC for 8 hr; how it was run: as §1
[3] = system: Phytophthora capsici; experiment: Antimicrobial activity against Phytophthora capsici PCM81 assessed as zoospore germination at 1000 ppm at 24 degC for 8 hr; how it was run: as §1
[4] = system: Phytophthora capsici; experiment: Antimicrobial activity against Phytophthora capsici PCM81 assessed as zoospore germination at 500 ppm at 24 degC for 8 hr; how it was run: as §1

O=Cc1c[nH]c2ccccc12 [3-FORMYLINDOLE] was tested, and the inhibition [1] was “Active”, the Activity [2] was 57% and the Activity [3] was 0%. For the same molecule, the Activity [4] was 0%.
In the case of O=CC1=CC=C(O)OC1, the inhibition at 500 µg/mL [1] is reported as 86%, the Activity [2] is reported as 77% and the Activity [3] is reported as 0%. It also gave an Activity [4] of 14.5%.
In the case of COCC1=C(C)C(=O)C=C(OC)C1=O, the inhibition at 500 µg/mL [1] is reported as 97%, the Activity [2] is reported as 65% and the Activity [3] is reported as 0%. It also gave an Activity [4] of 3%.
